The text below walks through data of ChEMBL document CHEMBL1130251, “Enzymatic properties of the unnatural beta-L-enantiomers of 2',3'-dideoxyadenosine and 2',3'-didehydro-2',3'-dideoxyadenosine” (J Med Chem, 1997).

The nature of data set [1]: Half life of the compound. The class given is ADME. In short, it runs like this:
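Deamination by calf intestinal mucosa adenosine deaminase (type VIII) at 37 °C in 50 mM phosphate buffer pH 7.5. Substrate 20–80 μM with 0.01–1 unit of enzyme depending on substrate. Conversion followed over time by HPLC on C-18 with a phosphate pH 6 / acetonitrile gradient, which also confirmed the deaminated nucleoside as sole product.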

A further data set deals with T1, Adenosine deaminase (Bos taurus, UniProt P56658).
T1 sequence (P56658 whole entry): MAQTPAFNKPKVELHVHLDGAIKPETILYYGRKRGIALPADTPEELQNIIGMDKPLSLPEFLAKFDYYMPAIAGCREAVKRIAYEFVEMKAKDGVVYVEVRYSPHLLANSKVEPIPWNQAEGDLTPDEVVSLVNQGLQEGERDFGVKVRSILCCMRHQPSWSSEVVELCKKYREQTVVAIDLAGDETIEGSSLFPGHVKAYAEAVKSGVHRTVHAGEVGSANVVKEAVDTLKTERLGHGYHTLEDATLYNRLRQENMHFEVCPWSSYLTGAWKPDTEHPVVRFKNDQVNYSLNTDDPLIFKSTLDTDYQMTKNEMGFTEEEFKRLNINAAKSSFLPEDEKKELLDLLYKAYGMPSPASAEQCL
As to the kind of experiment: inhibitory activity against Adenosine deaminase. A digest of the protocol: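 Adenosine deaminase (calf intestinal mucosa, type VIII) at 37 °C in 50 mM phosphate pH 7.5. Substrate tests used 20–80 μM nucleoside and 0.01–1 unit enzyme, with HPLC product analysis. Inhibition was read by UV spectrometry with adenosine 20–100 μM. Ki was taken from Lineweaver–Burk plots assuming competitive inhibition.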

The half-life is the time in which the quantity being followed falls by half. As for `Nc1ncnc2c1ncn2[C@H]1C=C[C@@H](CO)O1`, the half-life in data set [1] is 74.4 h.

As usually defined, the Ki is a dissociation constant, usually derived from enzyme kinetics or from competition with a known ligand. Lower therefore signals tighter binding. For the molecule `Nc1ncnc2c1ncn2[C@H]1CC[C@@H](CO)O1`, the Ki at Adenosine deaminase is 120 µM.
